Measurements taken from ChEMBL document CHEMBL3112420, “Discovery of 8-cyclopentyl-2-[4-(4-methyl-piperazin-1-yl)-phenylamino]-7-oxo-7,8-dihydro-pyrido[2,3-d]pyrimidine-6-carbonitrile (7x) as a potent inhibitor of cyclin-dependent kinase 4 (CDK4) and AMPK-related kinase 5 (ARK5)” (J Med Chem, 2014).
Activity calls are given as the source filed them. The calls are words filed in the database; no cut-off is given here.

Tests used:
HCT-15 = assay: Cytotoxicity against human HCT15 cells after 96 hrs by Cell-Titer Blue assay; assay type: functional; conditions: HCT-15, 96 h
[1] = Cytotoxicity against human SNU398 cells after 96 hrs by Cell-Titer Blue assay; assay type: functional; conditions: SNU-398, 96 h
[2] = Cytotoxicity against human Z138C cells after 96 hrs by Cell-Titer Blue assay; assay type: functional
MDA-MB-231 [3] = assay: Cell cycle arrest in human MDA-MB-231 cells assessed as accumulation at G1 phase at 0.5 to 1 uM after 24 hrs by propidium iodide staining-based flow cytometric analysis; assay type: functional
How it was run: (§1)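 Cells plated at 1.0 × 10^6 per dish, then treated 24 h later with increasing concentrations for 24 h. Floating and adherent cells were pooled, PBS-washed and fixed in ice-cold 70% ethanol for at least 24 h. They were then stained with propidium iodide plus RNase A for 30 min at 37 °C. Percentage of cells in each phase was read by flow cytometry.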

[4] = target: Tyrosine-protein kinase Fyn (Homo sapiens, UniProt P06241); assay: Inhibition of FYN (unknown origin)
Mus musculus [5] = assay: Toxicity in NCR nude mouse xenografted with human MDA-MB-231 cells assessed as weight loss at 50 mg/kg, ip […] administered on alternative days measured every 2 days up to 21 days; assay type: organism-based; design: dose 50 mg/kg, route intraperitoneal; conditions: in vivo
How it was run: (§2)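 MDA-MB-231 cells orthotopically implanted into mammary fat pads of 6–8 week old female nude mice (n=11 per group). Dosing began when average tumour volume reached 100 mm3. Lactate salt in PBS or vehicle was given intraperitoneally every other day (Q2D). Tumour volumes and body weights were recorded every 2 days over 21 days; mean ± SEM.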

MCF7 [6] = assay: Induction of apoptosis in human MCF7 cells assessed as PARP cleavage after 24 hrs by Western blotting analysis; assay type: functional, cell-based
[7] = target: T1, Cyclin-dependent kinase 4/cyclin D1 (Homo sapiens) (UniProt P11802+P24385); assay: Inhibition of recombinant CDK4/cyclinD1 in human MCF7 cells assessed as inhibition of retinoblastoma phosphorylation at Ser780 at 0.5 to 5 uM after 24 hrs by Western blotting analysis; assay type: cell-based
How it was run: (§3)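 Breast carcinoma cells were given increasing concentrations for 24 h. Total lysates (100 μg, 10% SDS-PAGE) were immunoblotted with antibodies against Ser780-phosphorylated and non-phosphorylated RB. Bands were read on an infrared scanning system.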

[8] = Cytotoxicity against human SNU449 cells after 96 hrs by Cell-Titer Blue assay; assay type: functional; conditions: SNU-449, 96 h
[9] = target: Macrophage colony-stimulating factor 1 receptor (Homo sapiens, UniProt P07333); assay: Inhibition of FMS (unknown origin)
MDA-MB-231 [10] = assay: Inhibition of PI3K in human MDA-MB-231 cells assessed as inhibition of Akt phosphorylation at Ser473 at 0.1 to 10 uM after 24 hrs by Western blotting analysis; assay type: cell-based
How it was run: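 Total lysates (100 μg) were run on 10% SDS-PAGE and immunoblotted for Ser473-phosphorylated and total AKT, with GAPDH as loading control. Detection used infrared-dye secondary antibodies.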

[11] = target: T1, Cyclin-dependent kinase 4/cyclin D1 (Homo sapiens); assay: Inhibition of recombinant CDK4/cyclinD1 in human MDA-MB-231 cells assessed as inhibition of retinoblastoma phosphorylation at Ser780 at 0.5 to 5 uM after 24 hrs by Western blotting analysis; assay type: cell-based; how it was run: as §3
CDK6/cyclin D1 = CDK6/cyclin D1 (Homo sapiens, UniProt Q00534); assay: Inhibition of CDK6/cyclinD1 (unknown origin); assay type: protein-complex assay
MDA-MB-231 [12] = assay: Cell cycle arrest in human MDA-MB-231 cells assessed as accumulation at sub-G1 phase at 0.5 to 1 uM after 48 hrs by propidium iodide staining-based flow cytometric analysis; assay type: functional
MDA-MB-231 [13] = assay: Induction of apoptosis in human MDA-MB-231 cells assessed as PARP cleavage at 1 to 10 uM after 24 hrs by Western blotting analysis; assay type: functional, cell-based
[14] = Cytotoxicity against human SNU5 cells after 96 hrs by Cell-Titer Blue assay; assay type: functional; conditions: SNU-5, 96 h
A549 = assay: Cytotoxicity against human A549 cells after 96 hrs by Cell-Titer Blue assay; assay type: functional; conditions: A549, 96 h
MDA-MB-231 [15] = assay: Antitumor activity against ip dosed human MDA-MB-231 cells xenografted in NCR nude mouse assessed as inhibition of tumor growth administered as […] on alternative days measured every 2 days up to 21 days; assay type: functional, organism-based; how it was run: as §2
MDA-MB-231 [16] = assay: Antitumor activity against human MDA-MB-231 cells xenografted in NCR nude mouse assessed as decrease in tumor weight at 50 mg/kg, ip […] administered on alternative days measured every 2 days up to 21 days; assay type: functional, organism-based; design: dose 50 mg/kg; how it was run: as §2
[17] = Cytotoxicity against human SNU475 cells after 96 hrs by Cell-Titer Blue assay; assay type: functional; conditions: SNU-475, 96 h
[18] = target: Receptor-type tyrosine-protein kinase FLT3 (Homo sapiens, UniProt P36888); assay: Inhibition of FLT3 (unknown origin)
K562 = assay: Cytotoxicity against human K562 cells after 96 hrs by Cell-Titer Blue assay; assay type: functional, cell-based; conditions: K562, 96 h
[19] = Toxicity in CD-1 mouse […] assessed as survival rate at 200 mg/kg, ip administered for 5 days measured after 10 days; assay type: organism-based; design: dose 200 mg/kg, route intraperitoneal; conditions: in vivo
How it was run: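 Female CD-1 mice (n=3) were given 200 mg/kg ip on 5 consecutive days. They were then monitored for signs of toxicity, with survival followed beyond 10 days after injection. This came after an initial single-dose test at 100 or 200 mg/kg ip with 7-day monitoring.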

MCF7 [20] = assay: Cell cycle arrest in human MCF7 cells assessed as accumulation at G1 phase at 0.5 to 1 uM after 24 hrs by propidium iodide staining-based flow cytometric analysis; assay type: functional; how it was run: as §1
[21] = Cytotoxicity against human SKBR3 cells after 96 hrs by Cell-Titer Blue assay; assay type: functional; conditions: SK-BR-3, 96 h
[22] = Cytotoxicity against human GRANTA-519 cells after 96 hrs by Cell-Titer Blue assay; assay type: functional; conditions: Granta-519, 96 h
SW480 = assay: Cytotoxicity against human SW480 cells after 96 hrs by Cell-Titer Blue assay; assay type: functional; conditions: SW480, 96 h
MCF7 [23] = assay: Induction of apoptosis in human MCF7 cells assessed as PARP cleavage at 1 to 10 uM after 24 hrs by Western blotting analysis; assay type: functional, cell-based
[24] = Cytotoxicity against human U87 cells after 96 hrs by Cell-Titer Blue assay; assay type: functional, U-87MG ATCC; conditions: U-87 MG
MDA-MB-468 = assay: Cytotoxicity against human MDA-MB-468 cells after 96 hrs by Cell-Titer Blue assay; assay type: functional; conditions: MDA-MB-468, 96 h
[25] = target: Platelet-derived growth factor receptor beta (Homo sapiens, UniProt P09619); assay: Inhibition of PDGFRbeta (unknown origin)
Mus musculus [26] = assay: Toxicity in CD-1 mouse xenografted with human MDA-MB-231 cells assessed as weight loss at 100 to 200 mg/kg, ip measured for 7 days; assay type: organism-based; design: dose 100-200 mg/kg, route intraperitoneal; conditions: in vivo, 168 h
COLO 205 = assay: Cytotoxicity against human COLO205 cells after 96 hrs by Cell-Titer Blue assay; assay type: functional; conditions: COLO 205, 96 h
MCF7 [27] = assay: Cell cycle arrest in human MCF7 cells assessed as accumulation at sub-G1 phase at 0.5 to 1 uM after 48 hrs by propidium iodide staining-based flow cytometric analysis; assay type: functional
[28] = Cytotoxicity against human HFL cells after 96 hrs by Cell-Titer Blue assay; assay type: cell-based

Sequence of Macrophage colony-stimulating factor 1 receptor (P07333 whole entry): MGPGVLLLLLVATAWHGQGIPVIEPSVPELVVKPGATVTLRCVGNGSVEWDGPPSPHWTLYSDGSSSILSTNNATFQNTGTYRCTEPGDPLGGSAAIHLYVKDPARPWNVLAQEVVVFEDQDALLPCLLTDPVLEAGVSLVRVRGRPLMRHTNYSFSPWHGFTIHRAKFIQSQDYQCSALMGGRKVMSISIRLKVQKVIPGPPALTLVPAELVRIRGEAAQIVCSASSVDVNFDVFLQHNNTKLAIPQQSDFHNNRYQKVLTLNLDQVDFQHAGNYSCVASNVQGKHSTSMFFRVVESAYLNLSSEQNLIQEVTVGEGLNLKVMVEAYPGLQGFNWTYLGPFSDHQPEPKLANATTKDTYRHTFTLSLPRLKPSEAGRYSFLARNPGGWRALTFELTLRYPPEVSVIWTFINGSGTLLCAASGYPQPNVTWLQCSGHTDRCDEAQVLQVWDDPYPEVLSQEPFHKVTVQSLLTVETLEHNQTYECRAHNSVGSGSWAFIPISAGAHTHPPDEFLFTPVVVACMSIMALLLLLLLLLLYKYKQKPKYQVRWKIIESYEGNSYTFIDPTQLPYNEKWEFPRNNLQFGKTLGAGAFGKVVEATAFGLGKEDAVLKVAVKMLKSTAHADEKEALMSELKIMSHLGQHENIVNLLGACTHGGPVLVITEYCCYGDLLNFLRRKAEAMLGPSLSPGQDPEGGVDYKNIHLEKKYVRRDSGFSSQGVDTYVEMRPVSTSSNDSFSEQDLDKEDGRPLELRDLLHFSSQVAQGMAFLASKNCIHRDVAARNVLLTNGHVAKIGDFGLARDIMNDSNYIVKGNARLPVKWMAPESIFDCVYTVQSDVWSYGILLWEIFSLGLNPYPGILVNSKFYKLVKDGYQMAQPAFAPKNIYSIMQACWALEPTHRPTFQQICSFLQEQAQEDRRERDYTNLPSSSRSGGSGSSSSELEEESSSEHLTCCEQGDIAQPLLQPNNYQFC
Sequence of Tyrosine-protein kinase Fyn (P06241 whole entry): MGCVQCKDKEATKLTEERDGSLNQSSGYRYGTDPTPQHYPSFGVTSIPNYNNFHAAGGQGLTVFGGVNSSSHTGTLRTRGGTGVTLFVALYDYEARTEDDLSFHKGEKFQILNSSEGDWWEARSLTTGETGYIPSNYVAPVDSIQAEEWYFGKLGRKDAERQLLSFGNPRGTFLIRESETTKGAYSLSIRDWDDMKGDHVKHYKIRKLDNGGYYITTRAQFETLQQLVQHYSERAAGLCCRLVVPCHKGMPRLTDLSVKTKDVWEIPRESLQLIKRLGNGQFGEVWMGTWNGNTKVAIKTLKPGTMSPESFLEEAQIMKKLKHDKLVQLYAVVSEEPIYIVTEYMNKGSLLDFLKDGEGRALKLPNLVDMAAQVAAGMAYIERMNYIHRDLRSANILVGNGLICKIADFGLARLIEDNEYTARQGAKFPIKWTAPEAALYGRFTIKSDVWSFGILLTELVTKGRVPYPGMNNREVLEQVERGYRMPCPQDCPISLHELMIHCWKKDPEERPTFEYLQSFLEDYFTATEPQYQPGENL
Sequence of Platelet-derived growth factor receptor beta (P09619 whole entry): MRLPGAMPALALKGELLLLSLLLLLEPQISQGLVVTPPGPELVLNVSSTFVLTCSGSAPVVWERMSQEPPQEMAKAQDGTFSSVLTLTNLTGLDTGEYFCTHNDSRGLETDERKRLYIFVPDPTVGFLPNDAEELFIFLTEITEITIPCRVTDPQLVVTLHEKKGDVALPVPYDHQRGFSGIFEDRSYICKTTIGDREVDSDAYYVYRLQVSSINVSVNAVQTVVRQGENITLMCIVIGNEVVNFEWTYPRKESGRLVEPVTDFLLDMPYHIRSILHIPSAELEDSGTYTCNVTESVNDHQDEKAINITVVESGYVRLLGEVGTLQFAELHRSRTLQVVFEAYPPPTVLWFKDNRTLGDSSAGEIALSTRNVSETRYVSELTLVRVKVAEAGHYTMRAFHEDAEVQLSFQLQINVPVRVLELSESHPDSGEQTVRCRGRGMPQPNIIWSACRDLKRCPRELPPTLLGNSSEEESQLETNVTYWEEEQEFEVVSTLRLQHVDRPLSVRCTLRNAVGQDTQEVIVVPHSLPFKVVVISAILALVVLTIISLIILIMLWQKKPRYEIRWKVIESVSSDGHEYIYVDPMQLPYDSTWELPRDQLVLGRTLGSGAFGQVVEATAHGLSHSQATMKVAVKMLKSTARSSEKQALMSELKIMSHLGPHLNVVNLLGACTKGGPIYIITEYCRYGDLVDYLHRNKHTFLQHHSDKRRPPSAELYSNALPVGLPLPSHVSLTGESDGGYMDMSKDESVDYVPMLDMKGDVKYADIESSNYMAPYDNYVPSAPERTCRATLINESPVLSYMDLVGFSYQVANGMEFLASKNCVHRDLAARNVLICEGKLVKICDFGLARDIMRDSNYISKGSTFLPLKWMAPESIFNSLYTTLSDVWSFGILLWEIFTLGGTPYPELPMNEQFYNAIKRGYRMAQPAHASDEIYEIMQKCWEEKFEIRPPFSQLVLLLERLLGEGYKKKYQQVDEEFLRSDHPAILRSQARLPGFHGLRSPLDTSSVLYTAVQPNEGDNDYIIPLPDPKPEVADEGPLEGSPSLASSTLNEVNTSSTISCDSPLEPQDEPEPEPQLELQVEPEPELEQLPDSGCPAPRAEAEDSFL
Sequence of Receptor-type tyrosine-protein kinase FLT3 (P36888 whole entry): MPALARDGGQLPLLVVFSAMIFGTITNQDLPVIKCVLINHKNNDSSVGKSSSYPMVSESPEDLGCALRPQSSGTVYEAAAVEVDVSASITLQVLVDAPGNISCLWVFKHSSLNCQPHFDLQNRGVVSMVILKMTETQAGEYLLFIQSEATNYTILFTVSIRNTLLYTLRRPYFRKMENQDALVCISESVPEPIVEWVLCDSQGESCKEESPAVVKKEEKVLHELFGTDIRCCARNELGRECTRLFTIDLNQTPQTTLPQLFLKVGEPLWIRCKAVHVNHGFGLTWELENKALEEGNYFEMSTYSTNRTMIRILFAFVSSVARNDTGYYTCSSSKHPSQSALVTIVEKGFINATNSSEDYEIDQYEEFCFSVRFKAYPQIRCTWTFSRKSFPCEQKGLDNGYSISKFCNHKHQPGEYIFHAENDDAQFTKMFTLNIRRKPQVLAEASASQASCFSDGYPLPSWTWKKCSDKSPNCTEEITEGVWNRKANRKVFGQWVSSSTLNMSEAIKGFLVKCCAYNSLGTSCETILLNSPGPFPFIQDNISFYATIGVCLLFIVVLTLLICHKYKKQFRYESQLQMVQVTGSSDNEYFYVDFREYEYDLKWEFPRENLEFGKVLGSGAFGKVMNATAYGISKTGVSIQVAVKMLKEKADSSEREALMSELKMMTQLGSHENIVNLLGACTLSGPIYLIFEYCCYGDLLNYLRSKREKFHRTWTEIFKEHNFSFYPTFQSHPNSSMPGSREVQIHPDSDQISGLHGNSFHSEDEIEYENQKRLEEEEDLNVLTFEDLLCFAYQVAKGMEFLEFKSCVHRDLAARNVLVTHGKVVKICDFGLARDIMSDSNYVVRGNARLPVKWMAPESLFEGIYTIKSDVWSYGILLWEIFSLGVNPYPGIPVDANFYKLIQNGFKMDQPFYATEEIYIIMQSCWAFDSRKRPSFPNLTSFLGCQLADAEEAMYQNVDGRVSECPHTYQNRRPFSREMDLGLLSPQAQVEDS
Sequence of CDK6/cyclin D1 (P24385 whole entry): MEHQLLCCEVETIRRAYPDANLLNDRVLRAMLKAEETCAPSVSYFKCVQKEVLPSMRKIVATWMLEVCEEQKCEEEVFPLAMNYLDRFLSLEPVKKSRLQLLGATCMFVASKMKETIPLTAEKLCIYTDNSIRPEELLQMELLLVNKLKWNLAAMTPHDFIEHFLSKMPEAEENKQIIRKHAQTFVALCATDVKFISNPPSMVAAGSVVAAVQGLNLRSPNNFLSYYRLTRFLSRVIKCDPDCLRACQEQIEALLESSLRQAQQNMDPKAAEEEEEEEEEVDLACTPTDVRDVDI
Sequence of CDK6/cyclin D1 (Q00534 whole entry): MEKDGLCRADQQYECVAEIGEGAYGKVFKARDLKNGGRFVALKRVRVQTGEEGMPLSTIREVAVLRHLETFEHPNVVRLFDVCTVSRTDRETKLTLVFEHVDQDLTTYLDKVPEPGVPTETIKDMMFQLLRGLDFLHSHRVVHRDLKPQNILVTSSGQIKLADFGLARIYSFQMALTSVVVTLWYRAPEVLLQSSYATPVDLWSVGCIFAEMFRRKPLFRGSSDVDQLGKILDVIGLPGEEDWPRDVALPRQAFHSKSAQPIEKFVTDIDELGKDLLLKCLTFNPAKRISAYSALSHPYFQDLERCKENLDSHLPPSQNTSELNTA

**Q.** For `CN1CCN(c2ccc(Nc3ncc4cc(C#N)c(=O)n(C5CCCC5)c4n3)cc2)CC1` [NARAZACICLIB], which GI50 (HCT-15) is on record?
**A.** The GI50 was 300 nM.

**Q.** And the GI50 [1]?
**A.** The GI50 was 200 nM.

**Q.** What about the GI50 [2] of the same compound?
**A.** The GI50 was 25 nM.

**Q.** And the Activity (MDA-MB-231 [3])?
**A.** Its Activity is “Active”.

**Q.** What about the IC50 [4] of the same compound?
**A.** The IC50 was 11.1 nM.

**Q.** And the Activity (Mus musculus [5])?
**A.** The Activity was “Non-toxic”.

**Q.** What about the Activity (MCF7 [6]) of the same compound?
**A.** The Activity was “Dose-dependent effect”.

**Q.** What about the inhibition [7] of the same compound?
**A.** The inhibition was “Active”.

**Q.** And the GI50 [8]?
**A.** Its GI50 is 750 nM.

**Q.** What about the IC50 [9] of the same compound?
**A.** The IC50 was 10 nM.

**Q.** And the inhibition (MDA-MB-231 [10])?
**A.** The inhibition was “Active”.

**Q.** What about the inhibition [11] of the same compound?
**A.** The inhibition was “Active”.

**Q.** And the IC50 (CDK6/cyclin D1)?
**A.** The IC50 was 9.82 nM.

**Q.** What about the Activity (MDA-MB-231 [12]) of the same compound?
**A.** The Activity was “Active”.

**Q.** And the Activity (MDA-MB-231 [13])?
**A.** Its Activity is “Active”.

**Q.** What about the GI50 [14] of the same compound?
**A.** The GI50 was 100 nM.

**Q.** And the GI50 (A549)?
**A.** The GI50 was 200 nM.

**Q.** What about the inhibition (MDA-MB-231 [15]) of the same compound?
**A.** Its inhibition is “Dose-dependent effect”.

**Q.** And the Activity (MDA-MB-231 [16])?
**A.** The Activity was “Active”.

**Q.** And the GI50 [17]?
**A.** The GI50 was 300 nM.

**Q.** And the IC50 [18]?
**A.** Its IC50 is 12.2 nM.

**Q.** And the GI50 (K562)?
**A.** The GI50 was 100 nM.

**Q.** And the IC50 (K562)?
**A.** Its IC50 is 50 nM.

**Q.** And the survival at 240 h [19]?
**A.** Its survival at 240 h is 100%.

**Q.** What about the Activity (MCF7 [20]) of the same compound?
**A.** The Activity was “Active”.

**Q.** And the GI50 [21]?
**A.** The GI50 was 150 nM.

**Q.** And the GI50 [22]?
**A.** Its GI50 is 25 nM.

**Q.** And the GI50 (SW480)?
**A.** The GI50 was 90 nM.

**Q.** And the Activity (MCF7 [23])?
**A.** Its Activity is “Active”.

**Q.** What about the GI50 [24] of the same compound?
**A.** The GI50 was 100 nM.

**Q.** What about the GI50 (MDA-MB-468) of the same compound?
**A.** The GI50 was 2000 nM.

**Q.** What about the IC50 [25] of the same compound?
**A.** Its IC50 is 26 nM.

**Q.** What about the Activity (Mus musculus [26]) of the same compound?
**A.** The Activity was “Non-toxic”.

**Q.** And the GI50 (COLO 205)?
**A.** Its GI50 is 100 nM.

**Q.** And the Activity (MCF7 [27])?
**A.** Its Activity is “Active”.

**Q.** What about the GI50 at 96 h [28] of the same compound?
**A.** Its GI50 at 96 h is 5000 nM.
